From ChEMBL document CHEMBL3132832, “Design of Potential Bisubstrate Inhibitors against Mycobacterium tuberculosis (Mtb) 1-Deoxy-D-Xylulose 5-Phosphate Reductoisomerase (Dxr)-Evidence of a Novel Binding Mode” (Medchemcomm, 2013) come the findings set out here.

One may read the pIC50 as −log10 of the IC50, conventionally taken in molar units. A word on the MIC99: it is the lowest concentration that inhibits either 99% of growth or 99% of the strains tested, depending on the study. Higher therefore signals weaker potency.

pIC50: −log10 of the molar value. In brackets after ≈: the same amount, converted by molar mass. Activity calls are given as the source filed them. The rule behind the calls is not given here.

Experiment [1] deals with Mycobacterium tuberculosis. The experiment in a line: Inhibition of His-tagged Mycobacterium tuberculosis DXR expressed in Escherichia coli BL21(DE3) using DXP as substrate assessed as residual activity at 100 uM preincubated for 10 mins followed by NADPH and substrate addition by spectrophotometric analysis relative to control. The method, boiled down: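 IMAC-purified His-tagged Mtb Dxr was tested with inhibitor at 100 μM, preincubated 10 min at 37 °C before substrate. NADPH oxidation was followed spectrophotometrically at 37 °C. Inhibition is relative. Duplicate assays.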

The nature of experiment [2]: Inhibition of His-tagged Mycobacterium tuberculosis DXR expressed in Escherichia coli BL21(DE3) using DXP as substrate assessed as oxidation of NADPH preincubated for 10 mins followed by NADPH and substrate addition by spectrophotometric analysis. The method in brief:
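Activity was read spectrophotometrically at 37 °C as NADPH oxidation. Enzyme was preincubated with inhibitor for 10 min at 37 °C before substrate. Run in duplicate. IC50 came from nonlinear regression of dose-response plots.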

The test system of experiment [3] is Mycobacterium tuberculosis. Put plainly: Antitubercular activity against Mycobacterium tuberculosis H37Rv ATCC 27294 after 2 weeks. In kind it is functional. The note with it: H37Rv ATCC 27294, 336 h. The method in brief: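 Mtb H37Rv was grown to OD 0.5 in 7H9 with 0.05% Tween-80, 0.2% glycerol and ADC, then diluted 1:1000. Inhibitors from 50 mg/mL DMSO stocks were serially 2-fold diluted (eight dilutions). Three independent measurements.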

The test system of experiment [4] is Mycobacterium tuberculosis. The experiment in a line: Noncompetitive inhibition of His-tagged Mycobacterium tuberculosis DXR expressed in Escherichia coli BL21(DE3) using DXP as substrate at 5 to 50 uM by Lineweaver-Burk plot analysis in presence of 0.01 to 0.05 uM NADPH.
The subject of experiment [5] is Mycobacterium tuberculosis. Put plainly: Competitive inhibition of His-tagged Mycobacterium tuberculosis DXR expressed in Escherichia coli BL21(DE3) using DXP as substrate at 5 to 50 uM by Lineweaver-Burk plot analysis in presence of NADPH. The method in brief:
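For mode of inhibition versus DXP, purified His-tagged Mtb Dxr was run at 37 °C with NADPH fixed at 150 µM or 30 µM depending on inhibitor. Enzyme and inhibitor were preincubated 10 min at 37 °C before substrate. NADPH oxidation was followed spectrophotometrically. Duplicates were analysed by Lineweaver-Burk plots.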

Experiment [6] has as its system Mycobacterium tuberculosis. Put plainly: Uncompetitive inhibition of His-tagged Mycobacterium tuberculosis DXR expressed in Escherichia coli BL21(DE3) using DXP as substrate at 5 to 50 uM by Lineweaver-Burk plot analysis in presence of 0.01 to 0.05 uM NADPH.

For `CC(=O)N(CCCP(=O)(O)O)OCC1CCCCC1`, the Activity in experiment [1] was determined as 83.5%.
With `CC(=O)N(CCCP(=O)(O)O)OCc1ccc(C(C)C)cc1`, in experiment [2], the pIC50 was 4.32.
In experiment [3], `O=CN(O)CCCP(=O)(O)O` [FOSMIDOMYCIN] yielded an MIC99 above 500 µg/mL.
Take `O=C(C1CCCCC1)N(O)CCCP(=O)(O)O`: the Activity in experiment [1] turned out to be 80%.
On the same count and under the same terms, with `CC(=O)N(CCCP(=O)(O)O)OCCc1ccccc1` the figure was 81.5%.
In experiment [3], `CCOP(=O)(CCCN(O)C=O)OCC` registered an MIC99 of 250 µg/mL (≈ 1050 µM).
Turning to `O=C(Cc1ccccc1)N(O)CCCP(=O)(O)O`, in experiment [2], the negative-log IC50 (pIC50) is 4.57.
As to `CC(=O)N(CCCP(=O)(O)O)OCCCc1ccccc1`, the Activity in experiment [1] came to 77.5%.
In experiment [3], `CCOP(=O)(CCCN(O)C(=O)CCCc1ccccc1)OCC` yielded an MIC99 of 200 µg/mL (≈ 560 µM).
`O=C(CCCc1ccccc1)N(O)CCCP(=O)([O-])O.[Na+]` showed an MIC99 in experiment [3] above 200 µg/mL. Also, the inhibition result in experiment [4] and in experiment [5] was “Active” in each case. For the same compound, the negative logarithm of the IC50 (pIC50) in experiment [2] is 4.75.
`CC(=O)N(O)CCCP(=O)([O-])O.[Na+]` gave an MIC99 in experiment [3] above 500 µg/mL. Further, the inhibition result in experiment [6] and in experiment [5] was “Active” in each case. The negative-log IC50 (pIC50) in experiment [2] was 5.62.
